The source of these data is ChEMBL document CHEMBL1221183, “Chemical modulation of receptor signaling inhibits regenerative angiogenesis in adult zebrafish” (Nat Chem Biol, 2006).

The source made the active and inactive calls. The rule behind the calls is not given here.

Experiment [1] concerns the target Vascular endothelial growth factor receptor 2 (Danio rerio) (UniProt Q5GIT4). Nature of the experiment: Inhibition of VEGFR2-mediated regenerative angiogenesis in adult zebrafish tail fin vessel at 100 to 500 nM after 3 days by microscopy. The essentials: (§1)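 Adult fins cut at mid-fin level; fish kept in fish water with inhibitor (DMSO stock, final DMSO <0.1%) at 31-33 °C, up to six fish per liter, for 3 dpa. Tg(fli1:EGFP)y1 endothelial signal imaged by fluorescence microscopy, with perfusion shown by intracardiac angiography in the same fish.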

For experiment [2], the species on record is Danio rerio. Description: Decrease in VEGFR2 gene expression in adult zebrafish tail fin at 500 nM up to 2 days by in-situ hybridization assay.
Experiment [3] is filed under the species Danio rerio. Description: Effect on ephrinB2a mRNA expression in adult zebrafish tail fin at 500 nM treated for 3 days measured on day 5 following drug washout by real-time PCR analysis. Background: Real-time PCR tracks product formation cycle by cycle.
The target of experiment [4] is Vascular endothelial growth factor receptor 2 (Danio rerio) (UniProt Q5GIT4). Nature of the experiment: Inhibition of VEGFR2-mediated regenerative angiogenesis in adult zebrafish tail fin at 500 nM treated for 3 days measured after 4 days of drug washout by angiography. The essentials: (§2)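 Amputated adult Tg(fli1:EGFP)y1 fins recovered at 31-33 °C in fish water or 500 nM inhibitor (final DMSO <0.1%); in washout runs the drug was removed at 3 dpa. The same fish were imaged over several days.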
Sequence of Vascular endothelial growth factor receptor 2 (Danio rerio) (Q5GIT4 whole entry, the tested form may be a part): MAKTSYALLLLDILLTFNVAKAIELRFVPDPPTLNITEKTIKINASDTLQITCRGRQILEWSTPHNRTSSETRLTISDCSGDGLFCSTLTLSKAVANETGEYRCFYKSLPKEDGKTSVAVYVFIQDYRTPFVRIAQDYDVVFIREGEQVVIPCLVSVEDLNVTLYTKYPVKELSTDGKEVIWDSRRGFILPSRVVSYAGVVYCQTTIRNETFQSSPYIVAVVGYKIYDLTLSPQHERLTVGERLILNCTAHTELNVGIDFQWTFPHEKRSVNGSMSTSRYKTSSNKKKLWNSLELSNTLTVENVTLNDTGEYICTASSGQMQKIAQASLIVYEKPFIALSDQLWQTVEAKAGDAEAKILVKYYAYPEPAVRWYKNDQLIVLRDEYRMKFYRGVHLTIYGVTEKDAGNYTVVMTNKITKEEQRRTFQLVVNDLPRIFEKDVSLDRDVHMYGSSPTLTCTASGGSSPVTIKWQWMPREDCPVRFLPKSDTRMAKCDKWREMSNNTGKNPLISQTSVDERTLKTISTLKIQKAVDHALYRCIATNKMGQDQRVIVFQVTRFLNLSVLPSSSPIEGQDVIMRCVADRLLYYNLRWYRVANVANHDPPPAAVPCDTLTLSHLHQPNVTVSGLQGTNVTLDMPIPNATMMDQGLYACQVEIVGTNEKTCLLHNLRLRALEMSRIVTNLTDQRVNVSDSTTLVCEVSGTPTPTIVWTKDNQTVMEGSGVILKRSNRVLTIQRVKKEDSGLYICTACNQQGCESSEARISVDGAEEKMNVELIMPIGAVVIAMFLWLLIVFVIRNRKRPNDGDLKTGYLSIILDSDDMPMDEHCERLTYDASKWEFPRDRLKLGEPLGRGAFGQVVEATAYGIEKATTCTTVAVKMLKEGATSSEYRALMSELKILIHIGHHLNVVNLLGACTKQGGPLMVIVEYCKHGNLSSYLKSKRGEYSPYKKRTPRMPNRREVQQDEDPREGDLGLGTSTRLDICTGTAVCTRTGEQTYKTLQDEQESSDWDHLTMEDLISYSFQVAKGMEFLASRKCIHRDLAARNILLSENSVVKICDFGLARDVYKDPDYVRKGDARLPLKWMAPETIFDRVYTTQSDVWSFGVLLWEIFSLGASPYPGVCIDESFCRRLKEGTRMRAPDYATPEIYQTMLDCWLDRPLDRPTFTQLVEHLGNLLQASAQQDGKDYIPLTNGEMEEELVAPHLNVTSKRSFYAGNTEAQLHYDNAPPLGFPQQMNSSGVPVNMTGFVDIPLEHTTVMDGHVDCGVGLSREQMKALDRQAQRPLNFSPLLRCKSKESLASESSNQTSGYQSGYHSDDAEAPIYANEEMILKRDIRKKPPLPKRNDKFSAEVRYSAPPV

Experiment [5] has the same target. Nature of the experiment: Inhibition of VEGFR2-mediated regenerative angiogenesis in PLCgamma1y10 gene-deficient adult zebrafish tail fin vessel assessed as vascularization of newly generated tissues at 100 nM measured on day 3 post treatment by angiography. The class given is tissue-based. Also on record: scale not given: the % may be the effect or the level left. The essentials:
(§3)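 Fins of wild-type or mutant adults cut at mid-fin level, then kept 3 dpa in fish water or 100 nM PTK787 at 31-33 °C. Perfusion shown by intracardiac injection of fluorescent lectin or 70-kDa dextran (5 mg ml-1 in Danieau's, pH 7.6). Tissue regrowth and vessel regeneration measured for each fish and given as percentage of vascularization; ANOVA with Tukey tests.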

For experiment [6] the target is unchanged. Description: Inhibition of VEGFR2-mediated regenerative angiogenesis in adult zebrafish tail fin assessed disruption of actin filament at 500 nM measured after 1 week or recovery post amputation by immunohistochemistry.
Experiment [7] has the same target. Description: Inhibition of VEGFR2-mediated regenerative angiogenesis in adult zebrafish tail fin assessed as amount of tissue regeneration at 500 nM measured on day 7 post treatment by angiography. It counts as tissue-based. The method, boiled down:
as §2

Experiment [8] is filed under the species Danio rerio. Nature of the experiment: Decrease in VEGFR2 gene expression in adult zebrafish tail fin at 500 nM treated for 3 days measured on day 4 following drug washout by real-time PCR analysis.
Experiment [9] concerns the target Vascular endothelial growth factor receptor 2 (Danio rerio) (UniProt Q5GIT4). Nature of the experiment: Inhibition of VEGFR2-mediated regenerative angiogenesis in wild type adult zebrafish tail fin vessel assessed as vascularization of newly generated tissues at 100 nM measured on day 3 post treatment by angiography. On the set-up: scale not given: the % may be the effect or the level left. The class given is tissue-based. The essentials: as §3

The target is the same in experiment [10]. Description: Inhibition of VEGFR2-mediated regenerative angiogenesis in clom39-positive heterozygous adult zebrafish tail fin vessel assessed as vascularization of newly generated tissues at 100 nM measured on day 3 post treatment by angiography. It counts as tissue-based. Also on record: scale not given: the % may be the effect or the level left. The method, boiled down: as §3

Experiment [11] shares this target. Nature of the experiment: Effect on VEGFR2-mediated bone tissue regeneration in adult zebrafish tail fin at 500 nM after 5 days by zns-5 staining-based immunohistochemistry. The essentials:
(§4)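 Fins fixed overnight at 4 °C in Dent's fixative, dehydrated in a methanol series, re-fixed in 4% paraformaldehyde for 2-24 h, then permeabilized in acetone at -20 °C for 20 min and blocked 1 h at 37 °C. Primary antibody zn-12, zns-5 or B-4 (smooth muscle actin) at 1:50-1:200 overnight at 4 °C; Cy2/Cy3 secondary at 1:200.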

Experiment [12] has the same target. Nature of the experiment: Inhibition of VEGFR2-mediated regenerative angiogenesis in adult zebrafish tail fin assessed as reduction of plexus formation at 500 nM treated for 3 days measured after 4 days of drug washout by angiography. The essentials:
as §2

For experiment [13] the target is unchanged. Description: Inhibition of VEGFR2-mediated regenerative angiogenesis in adult zebrafish tail fin proximal vessel at 500 nM treated for 3 days post 5 days of amputation period measured on day 5 by angiography. The essentials: as §2
Experiment [14] shares this target. Description: Partial inhibition of VEGFR2-mediated regenerative angiogenesis in adult zebrafish tail fin vessel at 100 nM after 3 days by microscopy. The method, boiled down: as §1
For experiment [15], the species on record is Danio rerio. Description: Decrease in FGFR1 mRNA expression in adult zebrafish tail fin at 500 nM measured on day 2 post treatment by in-situ hybridization assay.
Experiment [16] concerns the target Vascular endothelial growth factor receptor 2 (Danio rerio) (UniProt Q5GIT4). Nature of the experiment: Inhibition of VEGFR2-mediated regenerative angiogenesis in adult zebrafish tail fin proximal vessel at 500 nM treated for 3 days post 5 days of amputation period measured on day 8 by angiography. The method, boiled down:
as §2

The target is the same in experiment [17]. Nature of the experiment: Inhibition of VEGFR2-mediated shh mRNA expression in adult zebrafish tail fin at 500 nM measured on day 2 post treatment by in-situ hybridization assay.
The target is the same in experiment [18]. Description: Inhibition of VEGFR2-mediated regenerative angiogenesis in adult zebrafish tail fin assessed as amount of tissue regeneration at 500 nM measured on day 14 post treatment by angiography. It counts as tissue-based. The method, boiled down: as §2
Experiment [19] is filed under the species Danio rerio. Nature of the experiment: Decrease in VEGFR2 gene expression in adult zebrafish tail fin at 500 nM after 3 days by real-time PCR analysis.
Experiment [20] deals with Vascular endothelial growth factor receptor 2 (Danio rerio) (UniProt Q5GIT4). Nature of the experiment: Inhibition of VEGFR2-mediated regenerative angiogenesis in adult zebrafish tail fin distal vessel at 500 nM treated for 3 days post 5 days of amputation period measured on day 5 by angiography. The method, boiled down: as §2
Experiment [21] has the same target. Description: Inhibition of VEGFR2-mediated regenerative angiogenesis in adult zebrafish tail fin vessel at 500 to 1000 nM after 3 days by microscopy.
Experiment [22] has the same target. Description: Inhibition of VEGFR2-mediated regenerative angiogenesis in adult zebrafish tail fin vessel harboring hypomorphic mutation in grlm145 gene assessed as vascularization of newly generated tissues at 100 nM measured on day 3 post treatment by angiography. The class given is tissue-based. On the set-up: scale not given: the % may be the effect or the level left. The method, boiled down:
as §3

Experiment [23] has the same target. Description: Complete inhibition of VEGFR2-mediated regenerative angiogenesis in adult zebrafish tail fin vessel at 500 nM after 3 days by microscopy. The method, boiled down:
as §1

Experiment [24] shares this target. Nature of the experiment: Effect on VEGFR2-mediated axonal outgrowth in adult zebrafish tail fin at 500 nM after 5 days by zn-12 staining-based immunohistochemistry. The essentials:
as §4

The target is the same in experiment [25]. Nature of the experiment: Inhibition of VEGFR2-mediated VEGFA mRNA expression in adult zebrafish tail fin at 500 nM after 1.5 days by in-situ hybridization assay.
Experiment [26] has the same target. Nature of the experiment: Inhibition of VEGFR2-mediated regenerative angiogenesis in adult zebrafish tail fin assessed disruption of actin filament at 500 nM after 14 days by immunohistochemistry.
Experiment [27] shares this target. Nature of the experiment: Inhibition of VEGFR2-mediated regenerative angiogenesis in adult zebrafish tail fin assessed as decrease in tissue regeneration at 500 nM after 5 days by angiography. The class given is tissue-based. The essentials:
as §2

Experiment [28] is filed under the species Danio rerio. Description: Effect on semaphorin3aa mRNA expression in adult zebrafish tail fin at 500 nM treated for 3 days measured on day 5 following drug washout by real-time PCR analysis.
Experiment [29] is filed under the species Danio rerio. Nature of the experiment: Decrease in VEGFR2 gene expression in adult zebrafish tail fin at 500 nM treated for 3 days measured on day 5 following drug washout by real-time PCR analysis.
Experiment [30] addresses Vascular endothelial growth factor receptor 2 (Danio rerio) (UniProt Q5GIT4). Description: Effect on VEGFR2-mediated VEGFA mRNA expression in adult zebrafish tail fin at 500 nM treated for 3 days measured on day 5 following drug washout by real-time PCR analysis.
For experiment [31] the target is unchanged. Description: Inhibition of VEGFR2-mediated msxb mRNA expression in adult zebrafish tail fin at 500 nM measured on day 2 post treatment by in-situ hybridization assay.
For experiment [32] the target is unchanged. Nature of the experiment: Inhibition of VEGFR2-mediated regenerative angiogenesis in adult zebrafish tail fin distal vessel at 500 nM treated for 3 days post 5 days of amputation period measured on day 8 by angiography. The essentials: as §2
Experiment [33] shares this target. Nature of the experiment: Mild inhibition of VEGFR2-mediated regenerative angiogenesis in adult zebrafish tail fin vessel at 100 to 500 nM after 3 days by microscopy. The essentials: as §1
Experiment [34] shares this target. Description: Inhibition of VEGFR2-mediated regenerative angiogenesis in adult zebrafish tail fin vessel at 500 to 1000 nM after 3 days by microscopy. It counts as tissue-based.

`O=C(Nc1cccc(C(F)(F)F)c1)c1ccccc1NCc1ccncc1`: in experiment [1], the inhibition entry is “Active”.
Take `Clc1ccc(Nc2nnc(Cc3ccncc3)c3ccccc23)cc1`: the inhibition result in experiment [2], in experiment [6], in experiment [12], in experiment [14], in experiment [19] and in experiment [20] was “Active” each time. Moreover, the inhibition entry in experiment [21], in [23], in [27] and in [32] was “Active” throughout. For the same compound, the outcome in experiment [3], in [11], in [24], in experiment [28] and in [30] was inactive. Besides, the inhibition entry in [4], in experiment [8], in experiment [13], in experiment [15], in [16] and in experiment [17] was “inactive” in each case. Moreover, the inhibition entry in experiment [25], in [26], in experiment [29] and in [31] was “inactive” each time. The Activity in [5] came out at 30%; in [9], 50%; in [10], 50%; in [22], 30%. For the same compound, the regenerated tissue length in experiment [7] and in [18] was 800 µm throughout.
Regarding `CCN(CC)CCNC(=O)c1c(C)[nH]c(/C=C2\C(=O)Nc3ccc(Cl)cc32)c1C`, the inhibition result in [21] and in experiment [33] was “Active” throughout.
Regarding `Cc1cc(C)c(/C=C2\C(=O)Nc3ccccc32)[nH]1`, the inhibition result in experiment [34] was “inactive”.
